Reference: PubChem BioAssay
Inconclusive results are not listed. Calls of active or inactive are those of the source.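 The calls were made as follows, unless noted: active = cell viability at or below a set limit in both duplicate runs, the limit being the all-compound median minus 4 SD (cut at about 23% in these data, passing the limit was not always enough); inconclusive = no clear call, values can overlap the other calls; inactive = the rest.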

How the values were obtained:
[1] = OD615 S. cerevisiae growth inhibition, permissive medium, pilot counter-assay, permissive growth control for S. cerevisiae lifespan shortening project (AID 705;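 active = growth inhibition above 25% in both replicates, a cutoff set 3 SD above the mean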); conditions: OD615, 24 h, at 10 µM, active compounds read high
Method in brief: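 assay system = Saccharomyces cerevisiae strain carrying genetically modified DeaD replicative-lifespan system | technique = absorbance (optical density) at 615 nm | buffer or medium = permissive raffinose/galactose medium | timing = cells pre-grown 4 h, then 24 h compound exposure, 30 °C humidified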

[2] = Restrictive medium S. cerevisiae growth inhibition, OD615, pilot screen of yeast lifespan reduction project, restrictive growth control (AID 706;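 active = growth inhibition above a set limit, 3 SD over mean compound inhibition, in both replicates, cut at about 43% in these data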;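 also: modified DeaD lifespan yeast strain shifted to restrictive glucose medium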); conditions: OD615, 48 h, at 10 µM, active compounds read high
Method in brief: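 System: modified S. cerevisiae. Buffer or medium: CSMM-D glucose medium. Incubation: 4 h pre-growth plus 48 h compound exposure, 30 °C. Detection: absorbance (optical density) measured at 615 nm.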

[3] = viability gain of MRP-1-high H69AR cells under doxorubicin, pilot screen, MRP-1 activator project, CellTiter-Glo, duplicate (AID 807;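 active = viability increase at or above a cutoff of the median across tested compounds plus 3 SD, cut at about 8.5% in these data, passing the limit was not always enough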;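 also: compound pretreatment 18-22 h then 72 h combined with doxorubicin; 0% = doxorubicin alone and 100% = vehicle without doxorubicin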); conditions: H69AR viability with doxorubicin, CellTiter-Glo luminescence; at 10 µM; active compounds read high
[4] = growth suppression of beta-catenin knockout HCT116, pilot screen, human colon tumor cells (AID 823); conditions: CellTiter-Glo, 60 h, at 10 µM, active compounds read low;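 also: 0% = wells killed by 20 µM Hyamine and 100% = untreated DMSO cell wells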
[5] = growth suppression of PTEN-deleted HCT116, pilot screen, cell-based, HCT116 clonal line, CellTiter-Glo (AID 824;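 active = viability at or below 27.92% in each of two runs, the all-compound median minus 4 SD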;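 also: 0% = 20 µM Hyamine control and 100% = vehicle cell control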); conditions: 60 h, at 10 µM, active compounds read low
[6] = inhibitors of the yeast RAM network, pilot screen, dse1pr::URA3 reporter, 5-FOA selection (AID 869;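 active = inhibition over a set limit, the all-compound mean plus 3 SD, in both replicate runs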;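 also: 0% = DMSO wells with no growth and 100% = 10 µM 1-NA-PP1 with full growth; RAM network block rescues cells from 5-FOA so hits raise OD615 growth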); conditions: S. cerevisiae dse1pr::URA3 5-FOA growth, OD615, 2 d; at 10 µM; active compounds read high; strain carries analog-sensitive mutant Cbk1 kinase
[7] = RAM signaling pathway blockade in yeast – S. cerevisiae, Pdr1DBD-CYC8 efflux-inhibited sensitized strain, primary screen (AID 1298;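 active = RAM network inhibition above 8.4% in each of two replicates, 3 SD over the compound average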;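 also: 0% = DMSO untreated cells without growth and 100% = 10 µM 1-NA-PP1 full growth; higher means more yeast growth rescued from 5-FOA killing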); conditions: S. cerevisiae cbk1-as DSE1-URA3 strain, 5-FOA growth OD615, 2 d; at 50 µM; active compounds read high

Oc1c(C(c2cccs2)N2CCN(c3ccccc3)CC2)sc2ncnn12 (stereo not drawn)
active: viability increase [3] 12.3%
inactive: growth inhibition [1] -13.2% | growth inhibition [2] -5.4% | viability [4] 90.9% | viability [5] 89.5% | inhibition [6] 1.53% | RAM network inhibition [7] 1.45%

CCN(CC)C(=O)c1cc2c(=O)n3ccccc3nc2s1
inactive: growth inhibition [1] -4.75% | growth inhibition [2] -3.33% | viability increase [3] -3.66% | viability [4] 93.7% | viability [5] 96.2% | inhibition [6] 1.94% | RAM network inhibition [7] 0.68%

c1ccc(COc2ccc(Nc3ncnc4nc[nH]c34)cc2)cc1
inactive: growth inhibition [1] -2.53% | growth inhibition [2] 7.49% | viability increase [3] -0.86% | viability [4] 85.7% | viability [5] 83% | inhibition [6] 0.435% | RAM network inhibition [7] 4.8%

O=C1C2C3C=CC(C3)C2C(=O)N1c1ccccc1 (stereo not drawn)
inactive: growth inhibition [1] -0.875% | growth inhibition [2] 4.47% | viability increase [3] 0.71% | viability [4] 100% | viability [5] 98.7% | inhibition [6] 1.81% | RAM network inhibition [7] 1.49%

COc1ccccc1S(=O)Cc1ccc(C(=O)NC2CCCC2)o1 (stereo not drawn)
inactive: growth inhibition [1] 4.5% | growth inhibition [2] 4.6% | viability increase [3] -2.33% | viability [4] 107% | viability [5] 101% | inhibition [6] 0.395% | RAM network inhibition [7] 3.24%

Cc1ccc(C)c2c1sc(=NC(=O)CN1C(=O)CCC1=O)n2C
inactive: growth inhibition [1] -15% | growth inhibition [2] -2.54% | viability increase [3] -1.69% | viability [4] 88% | viability [5] 83.2% | inhibition [6] 2.84% | RAM network inhibition [7] 5.96%

COc1ccc(C(=O)NCC23C=CC(O2)C2C(=O)N(Cc4ccccc4)C(=O)C23)cc1 (stereo not drawn)
inactive: growth inhibition [1] -5.3% | growth inhibition [2] 13.4% | viability increase [3] -0.77% | viability [4] 85.1% | viability [5] 88.8% | inhibition [6] 2.19% | RAM network inhibition [7] 3.67%

CCNc1nc2c(c(=O)[nH]c(=O)n2C)n1CC(C)C
inactive: growth inhibition [1] -5.42% | growth inhibition [2] -2.34% | viability increase [3] -2.15% | viability [4] 106% | viability [5] 100% | inhibition [6] 0.05% | RAM network inhibition [7] 2.92%

CCCc1nc(SCc2ccccn2)c2c(=O)n(C)c(=O)n(C)c2n1
inactive: growth inhibition [1] -3.14% | growth inhibition [2] -0.14% | viability increase [3] 1.81% | viability [4] 83.4% | viability [5] 85.4% | inhibition [6] 1.61% | RAM network inhibition [7] 5.45%

Cc1nc2ccc(NC(=O)c3ccc(S(=O)(=O)N4CCOCC4)cc3)cc2s1
inactive: growth inhibition [1] -2.22% | growth inhibition [2] -2.84% | viability increase [3] 0.28% | viability [4] 95.3% | viability [5] 93.8% | inhibition [6] 3.07% | RAM network inhibition [7] 4.83%

CC(=O)c1ccc(OCC(O)CN2CCC(C)CC2)cc1 (stereo not drawn)
inactive: growth inhibition [1] -0.26% | growth inhibition [2] 9.25% | viability increase [3] -0.16% | viability [4] 101% | viability [5] 101% | inhibition [6] 0.54% | RAM network inhibition [7] -2.94%

FC(F)(F)c1nnc2ccc(-n3ccnc3)nn12
inactive: growth inhibition [1] -9.92% | growth inhibition [2] -28.6% | viability increase [3] -1.45% | viability [4] 103% | viability [5] 88.4% | inhibition [6] 0.61% | RAM network inhibition [7] 3.79%

Cc1cccc(-n2c(Cc3cc(=O)[nH]c(=O)[nH]3)nnc2SC(C)C)c1
inactive: growth inhibition [1] -8.09% | growth inhibition [2] -1.15% | viability increase [3] -1.84% | viability [4] 101% | viability [5] 97.7% | inhibition [6] 1.72% | RAM network inhibition [7] 3.87%

N#CC1=C2SCN(Cc3ccco3)CN2C(=O)CC1c1c(F)cccc1Cl (stereo not drawn)
inactive: growth inhibition [1] -2.04% | growth inhibition [2] 20.3% | viability increase [3] -4.91% | viability [4] 88% | viability [5] 88.1% | inhibition [6] 1.95% | RAM network inhibition [7] 4.76%

CC(C)N(CCc1ccncc1)C(=O)Nc1ccc(F)cc1
inactive: growth inhibition [1] 0.1% | growth inhibition [2] -7.37% | viability increase [3] -2.27% | viability [4] 102% | viability [5] 96.8% | inhibition [6] 1.21% | RAM network inhibition [7] 5.33%

O=C(c1ccccc1Cl)N1CCC(c2nc3c(nnn3Cc3ccco3)c(=O)[nH]2)CC1
inactive: growth inhibition [1] -6.62% | growth inhibition [2] -11.1% | viability increase [3] -4.32% | viability [4] 92.5% | viability [5] 87.3% | inhibition [6] 0.69% | RAM network inhibition [7] 3.74%

O=S(=O)(Nc1nnc(-c2ccccc2)s1)c1ccc(Cl)cc1
inactive: growth inhibition [1] 4.67% | growth inhibition [2] 14.4% | viability increase [3] -0.34% | viability [4] 104% | viability [5] 105% | inhibition [6] 3.29% | RAM network inhibition [7] 1.95%

CCOC(=O)C1CCCN(C(=O)Cn2sc3nc(C)cc(C)c3c2=O)C1 (stereo not drawn)
inactive: growth inhibition [1] 18.4% | growth inhibition [2] 29.4% | viability increase [3] -8.04% | inhibition [6] 1.51% | RAM network inhibition [7] 2.71%
active: viability [4] 3.38% | viability [5] 12.6%

COC(=O)c1ccc(CSc2nc3c(c(=O)n2-c2ccc(Br)cc2)SCC3)o1
inactive: growth inhibition [1] -15.5% | growth inhibition [2] -19.8% | viability increase [3] -3.79% | viability [4] 80.9% | viability [5] 76% | inhibition [6] 1.67% | RAM network inhibition [7] 7.53%

CCN(CCNC(=O)Cn1cc2c(n1)CCCC2)c1ccccc1
inactive: growth inhibition [1] -4.85% | growth inhibition [2] -6.55% | viability increase [3] 0.42% | viability [4] 109% | viability [5] 93.5% | inhibition [6] 2.4% | RAM network inhibition [7] 0.1%

CCOC(=O)Nc1cc(C)c(Cl)cc1OC
inactive: growth inhibition [1] -8.55% | growth inhibition [2] -0.98% | viability increase [3] -2.98% | viability [4] 84.5% | viability [5] 75.7% | inhibition [6] 2.17% | RAM network inhibition [7] 5.3%

COC(=O)c1ccc(C2c3c(oc4cc(C)c(C)cc4c3=O)C(=O)N2CCCN(C)C)cc1 (stereo not drawn)
inactive: growth inhibition [1] -7.92% | growth inhibition [2] -7.88% | viability increase [3] -2.2% | viability [4] 93.8% | viability [5] 87.7% | inhibition [6] 0.34% | RAM network inhibition [7] 3.78%

CCCC1(C(=O)O)NC(c2ccccc2O)C2C(=O)N(Cc3ccccc3)C(=O)C21 (stereo not drawn)
inactive: growth inhibition [1] 7.11% | growth inhibition [2] 6.84% | viability increase [3] -1.02% | viability [4] 97.5% | viability [5] 90.8% | inhibition [6] 0.45% | RAM network inhibition [7] 0.88%

N=c1n(CCOc2ccccc2)c2ccccc2n1CCN1CCOCC1
inactive: growth inhibition [1] -1.46% | growth inhibition [2] 6.28% | viability increase [3] -3.52% | viability [4] 82.5% | viability [5] 85.8% | inhibition [6] 0.845% | RAM network inhibition [7] -0.47%
